ChEMBL document CHEMBL2434878, “Synthesis and antimycobacterial activity of analogues of the bioactive natural products sampangine and cleistopholine” (Eur J Med Chem, 2013)
≈ marks a conversion by molar mass, not a printed value.

What was measured:
[1] = system: Mycobacterium tuberculosis; test: Antimicrobial activity against Mycobacterium tuberculosis H37Rv ATCC 27294 expressing luciferase reporter gene assessed as growth inhibition at 10 uM after 6 days by luminometry relative to control; assay type: functional; conditions: H37Rv ATCC 27294, 144 h, read-out: GI
Procedure, shortened: (§1)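 Single-concentration screen of the luminescent H37Rv reporter strain in 7H9-10% FCS, inoculated at 50,000 RLU/ml, 6 days at 37 °C. Luminescence was read after n-decanal addition. Percent inhibition is versus the untreated culture, as the mean of triplicate cultures.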

[2] = system: Mycobacterium tuberculosis; test: Antimicrobial activity against Mycobacterium tuberculosis H37Rv ATCC 27294 expressing luciferase reporter gene assessed as growth inhibition at 0.1 uM after 6 days by luminometry relative to control; assay type: functional; conditions: H37Rv ATCC 27294, 144 h, read-out: GI; procedure, shortened: as §1
[3] = system: Mycobacterium tuberculosis; test: Antimicrobial activity against Mycobacterium tuberculosis H37Rv ATCC 27294 expressing luciferase reporter gene assessed as growth inhibition at 1 uM after 6 days by luminometry relative to control; assay type: functional; conditions: H37Rv ATCC 27294, 144 h, read-out: GI; procedure, shortened: as §1
[4] = system: Mycobacterium tuberculosis; test: Antimicrobial activity against Mycobacterium tuberculosis H37Rv ATCC 27294 expressing luciferase reporter gene infected in mouse J774 macrophages assessed as intracellular growth inhibition at 1 uM after 4 days by luminometry relative to untreated control; assay type: functional; conditions: H37Rv ATCC 27294, J774, 96 h, read-out: GI
Procedure, shortened: (§2)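 J774.A1 murine macrophages were seeded at 40,000 cells/well, recovered overnight and infected with luminescent H37Rv. From 24 h post-infection, cells were treated for 4 days in DMEM with penicillin and fungizone, without gentamicin. Growth was read by luminescence after 1% n-decanal and expressed as percent inhibition versus untreated, in triplicate. Macrophage viability was checked by trypan blue.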

[5] = Therapeutic index, ratio of IC50 for human HepG2/C3A cells to GI50 for Mycobacterium tuberculosis H37Rv ATCC 27294; assay type: cell-based; conditions: read-out: TI
Procedure, shortened: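 TI is NI50/GI50. NI50 came from a neutral red uptake assay in C3A hepatocytes (40,000 cells/well, 24 h exposure at 37 °C, 3 h dye, OD 530 nm with 620 nm reference): the concentration reducing dye uptake by 50%. GI50 came from the 6-day luminescent H37Rv assay.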

[6] = system: Mycobacterium ulcerans; test: Antimicrobial activity against Mycobacterium ulcerans 1615 expressing luciferase reporter gene assessed as growth inhibition after 6 days by luminometry; assay type: functional; conditions: Mycobacterium ulcerans, 1615, 144 h
Procedure, shortened: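 Luminescent M. ulcerans 1615 carrying pSMT1 luciferase plasmid, grown at 32 °C in 7H9 with 10% OADC and 0.2% glycerol. Serial dilutions from 10 mM DMSO stocks in 7H9 + 10% FCS; bacteria dosed at 50,000 RLU/ml, triplicate wells. After 6 days, light read over 10 s following 1% n-decanal in ethanol. GI50 taken at 50% growth reduction versus untreated culture.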

[7] = system: Mycobacterium avium subsp. paratuberculosis; test: Antimicrobial activity against Mycobacterium avium subsp. paratuberculosis ATCC 15769 expressing luciferase reporter gene assessed as growth inhibition after 6 days by luminometry; assay type: functional; conditions: ATCC 15769, 144 h
[8] = Cytotoxicity against human HepG2/C3A cells after 24 hrs by neutral red dye uptake assay; assay type: cell-based
[9] = system: Mycobacterium tuberculosis; test: Antimicrobial activity against Mycobacterium tuberculosis H37Rv ATCC 27294 expressing luciferase reporter gene assessed as reduction in bacterial count after 6 days by luminometry; assay type: functional; conditions: H37Rv ATCC 27294, 144 h
Procedure, shortened: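 MIC by serial dilution in the 6-day luminescent H37Rv assay (7H9-10% FCS, 50,000 RLU/ml inoculum, triplicate wells, n-decanal read-out). MIC is the concentration giving at least one log10 reduction in signal versus the untreated control.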

[10] = Antimicrobial activity against Mycobacterium avium subsp. avium ATCC 19698 expressing luciferase reporter gene assessed as growth inhibition after 6 days by luminometry; assay type: functional; conditions: ATCC 19698, 144 h
[11] = system: Mycobacterium tuberculosis; test: Antimicrobial activity against Mycobacterium tuberculosis H37Rv ATCC 27294 expressing luciferase reporter gene assessed as growth inhibition after 6 days by luminometry; assay type: functional; conditions: H37Rv ATCC 27294, 144 h
Procedure, shortened: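 Luminescent H37Rv (pSMT1, V. harveyi luciferase) was declumped by filtration, adjusted to 50,000 RLU/ml in 7H9-10% FCS, and exposed to serial compound dilutions in triplicate for 6 days at 37 °C. Light was read for 10 s after adding 1% n-decanal. GI50 is the concentration giving 50% growth reduction versus untreated culture.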

[12] = system: Mycobacterium tuberculosis; test: Antimicrobial activity against Mycobacterium tuberculosis H37Rv ATCC 27294 expressing luciferase reporter gene infected in mouse J774 macrophages assessed as intracellular growth inhibition at 0.5 uM after 4 days by luminometry relative to untreated control; assay type: functional; conditions: H37Rv ATCC 27294, J774, 96 h, read-out: GI; procedure, shortened: as §2
[13] = system: Mycobacterium tuberculosis; test: Antimicrobial activity against Mycobacterium tuberculosis H37Rv ATCC 27294 expressing luciferase reporter gene infected in mouse J774 macrophages assessed as intracellular growth inhibition at 2 uM after 4 days by luminometry relative to untreated control; assay type: functional; conditions: H37Rv ATCC 27294, J774, 96 h, read-out: GI; procedure, shortened: as §2

Row | SMILES | inhibition of growth at 10 µM [1] [%] | inhibition of growth at 0.1 µM [2] [%] | inhibition of growth at 1 µM [3] [%] | inhibition of growth at 1 µM [4] [%] | selectivity ratio [5] | GI50 [6] [µM] | GI50 [7] [µM] | IC50 [8] [µM] | MIC90 [9] [µM] | GI50 [10] [µM] | GI50 [11] [µM] | inhibition of growth at 0.5 µM [12] [%] | inhibition of growth at 2 µM [13] [%]
1 | Cc1nc(-c2ccc(F)cc2)cc2c1C(=O)c1ccccc1C2=O | 100 | 41 | 68 | – | – | – | – | – | – | – | – | – | –
2 | Cc1nccc2c1C(=O)c1ccccc1C2=O | 58 | 10 | 22 | – | – | – | – | – | – | – | – | – | –
3 | O=C1c2ccccc2C(=O)c2c(O)cc(-c3ccccc3)cc21 | 100 | 15 | 88 | 49 | 12.6 | 12.6 | 4.71 | 10.8 | 2.12 (≈ 0.637 µg/mL) | 5.02 | 0.86 | 36.6 | 68.3
4 | Cc1ccc(-c2cc(O)c3c(c2)C(=O)c2ccccc2C3=O)cc1 | 98 | 21 | 35 | – | – | – | – | – | – | – | – | – | –
5 | Cc1cncc2c1C(=O)c1ccccc1C2=O | 48 | < 10 | 11 | – | – | – | – | – | – | – | – | – | –
6 | CN(C)/C=C/c1cncc2c1C(=O)c1ccccc1C2=O | 53 | < 10 | 17 | – | – | – | – | – | – | – | – | – | –
7 | O=C1c2ccccc2-c2nccc3cncc1c23 | 62 | 11 | 25 | – | – | – | – | – | – | – | – | – | –
8 | Cc1nc(-c2ccccc2)cc2c1C(=O)c1ccccc1C2=O | 98 | 21 | 66 | – | – | – | – | – | – | – | – | – | –
9 | COc1ccc(-c2cc3c(c(C)n2)C(=O)c2ccccc2C3=O)cc1 | 100 | 32 | 70 | – | – | – | – | – | – | – | – | – | –
10 | Cc1nc(-c2ccc(Cl)cc2)cc2c1C(=O)c1ccccc1C2=O | 100 | 42 | 68 | – | – | – | – | – | – | – | – | – | –
11 | COc1ccc(OC)c(-c2cc3c(c(C)n2)C(=O)c2ccccc2C3=O)c1 | 86 | < 10 | 35 | – | – | – | – | – | – | – | – | – | –
12 | Cc1ccc(-c2cc3c(c(C)n2)C(=O)c2ccccc2C3=O)cc1 | 99 | 54 | 63 | – | – | – | – | – | – | – | – | – | –
13 | Cc1nc(C(C)C)cc2c1C(=O)c1ccccc1C2=O | 54 | < 10 | 24 | – | – | – | – | – | – | – | – | – | –
14 | Cc1nc(C(C)(C)C)cc2c1C(=O)c1ccccc1C2=O | 51 | < 10 | 18 | – | – | – | – | – | – | – | – | – | –
15 | CN(C)/C=C/c1nc(-c2ccccc2)cc2c1C(=O)c1ccccc1C2=O | 100 | 45 | 100 | 34.6 | 46.9 | 8.65 | 3.68 | 24.4 | 1.4 (≈ 0.496 µg/mL) | 4.89 | 0.52 | 13.4 | 49.5
16 | COc1ccc(OC)c(-c2cc3c(c(/C=C/N(C)C)n2)C(=O)c2ccccc2C3=O)c1 | 87 | 35 | 47 | – | – | – | – | – | – | – | – | – | –
17 | CN(C)/C=C/c1nc(C(C)(C)C)cc2c1C(=O)c1ccccc1C2=O | 73 | 21 | 53 | – | – | – | – | – | – | – | – | – | –
18 | O=C1c2ccccc2-c2nccc3nc(-c4ccccc4)cc1c23 | 100 | 67 | 95 | 32.6 | 39.1 | 10.6 | 3.21 | 21.5 | 1.2 (≈ 0.37 µg/mL) | 4.22 | 0.55 | 14.6 | 48.2
19 | O=C1c2ccccc2-c2nccc3nc(-c4ccc(F)cc4)cc1c23 | 100 | 53 | 100 | 30.2 | > 72.4 | 9.23 | 3.56 | > 50 | 1.5 (≈ 0.489 µg/mL) | 3.98 | 0.69 | 15.3 | 65.5
20 | O=C1c2ccccc2-c2nccc3nc(-c4ccc(Cl)cc4)cc1c23 | 99 | 77 | 99 | 20.3 | > 69.4 | – | – | > 50 | 1.85 (≈ 0.634 µg/mL) | – | 0.72 | 2.27 | 44.2
21 | COc1ccc(OC)c(-c2cc3c4c(nccc4n2)-c2ccccc2C3=O)c1 | 87 | 39 | 75 | – | – | – | – | – | – | – | – | – | –
22 | Cc1ccc(-c2cc3c4c(nccc4n2)-c2ccccc2C3=O)cc1 | 100 | 73 | 100 | 34.6 | 16.6 | – | – | 7.14 | 1.31 (≈ 0.422 µg/mL) | – | 0.43 | 7 | 47.2
23 | CC(C)(C)c1ccc(-c2cc3c4c(nccc4n2)-c2ccccc2C3=O)cc1 | 73 | 32 | 41 | – | – | – | – | – | – | – | – | – | –
24 | NNC(=O)c1ccncc1 [ISONIAZID] | 100 | 99 | 100 | 92.8 | – | – | – | – | 0.09 (≈ 0.0123 µg/mL) | – | 0.01 | 76.4 | 97.3
